ChEMBL document CHEMBL4028905, “A Unique Approach to Design Potent and Selective Cyclic Adenosine Monophosphate Response Element Binding Protein, Binding Protein (CBP) Inhibitors” (J Med Chem, 2017)
Calls of active or inactive are those of the source. The rule behind the calls is not given here.

How the values were obtained:
[1] = biological target: T1, Transcription intermediary factor 1-alpha (Homo sapiens, UniProt O15164); assay: Binding affinity to human TRIM24 (G862 to E980) expressed in bacterial cells by BromoScan assay; assay type: cell-based
T1 sequence (O15164 whole entry): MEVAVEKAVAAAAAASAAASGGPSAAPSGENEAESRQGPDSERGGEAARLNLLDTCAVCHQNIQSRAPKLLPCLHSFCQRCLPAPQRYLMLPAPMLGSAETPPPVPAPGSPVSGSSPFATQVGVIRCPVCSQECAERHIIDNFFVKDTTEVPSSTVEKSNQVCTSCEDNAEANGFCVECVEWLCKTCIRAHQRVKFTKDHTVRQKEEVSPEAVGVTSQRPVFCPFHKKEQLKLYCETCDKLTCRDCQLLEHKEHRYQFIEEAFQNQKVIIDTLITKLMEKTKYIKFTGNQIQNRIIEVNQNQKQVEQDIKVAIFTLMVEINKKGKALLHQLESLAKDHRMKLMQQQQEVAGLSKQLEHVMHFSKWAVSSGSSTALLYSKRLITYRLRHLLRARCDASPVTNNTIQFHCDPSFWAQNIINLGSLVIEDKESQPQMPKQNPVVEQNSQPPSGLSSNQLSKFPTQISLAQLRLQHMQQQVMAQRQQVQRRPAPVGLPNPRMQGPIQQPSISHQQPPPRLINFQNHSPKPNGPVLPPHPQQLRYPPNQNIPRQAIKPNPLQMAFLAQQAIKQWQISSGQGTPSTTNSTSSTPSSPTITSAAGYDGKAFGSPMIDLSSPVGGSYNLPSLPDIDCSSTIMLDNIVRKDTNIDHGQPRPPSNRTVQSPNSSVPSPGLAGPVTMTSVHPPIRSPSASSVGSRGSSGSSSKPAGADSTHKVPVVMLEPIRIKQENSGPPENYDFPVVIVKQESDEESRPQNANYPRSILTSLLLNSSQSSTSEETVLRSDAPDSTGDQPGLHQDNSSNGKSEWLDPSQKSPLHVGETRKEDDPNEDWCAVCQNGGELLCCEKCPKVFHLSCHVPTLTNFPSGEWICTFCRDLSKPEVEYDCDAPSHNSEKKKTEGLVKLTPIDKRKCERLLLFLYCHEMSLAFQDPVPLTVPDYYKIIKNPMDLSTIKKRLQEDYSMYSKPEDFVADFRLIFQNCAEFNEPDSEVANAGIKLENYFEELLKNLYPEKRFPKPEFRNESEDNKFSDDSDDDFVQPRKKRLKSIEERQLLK

[2] = biological target: T2, Bromodomain-containing protein 9 (Homo sapiens, UniProt Q9H8M2); assay: Binding affinity to human BRD9 (R130 to V259) expressed in bacterial cells by BromoScan assay; assay type: cell-based
T2 sequence (Q9H8M2 whole entry): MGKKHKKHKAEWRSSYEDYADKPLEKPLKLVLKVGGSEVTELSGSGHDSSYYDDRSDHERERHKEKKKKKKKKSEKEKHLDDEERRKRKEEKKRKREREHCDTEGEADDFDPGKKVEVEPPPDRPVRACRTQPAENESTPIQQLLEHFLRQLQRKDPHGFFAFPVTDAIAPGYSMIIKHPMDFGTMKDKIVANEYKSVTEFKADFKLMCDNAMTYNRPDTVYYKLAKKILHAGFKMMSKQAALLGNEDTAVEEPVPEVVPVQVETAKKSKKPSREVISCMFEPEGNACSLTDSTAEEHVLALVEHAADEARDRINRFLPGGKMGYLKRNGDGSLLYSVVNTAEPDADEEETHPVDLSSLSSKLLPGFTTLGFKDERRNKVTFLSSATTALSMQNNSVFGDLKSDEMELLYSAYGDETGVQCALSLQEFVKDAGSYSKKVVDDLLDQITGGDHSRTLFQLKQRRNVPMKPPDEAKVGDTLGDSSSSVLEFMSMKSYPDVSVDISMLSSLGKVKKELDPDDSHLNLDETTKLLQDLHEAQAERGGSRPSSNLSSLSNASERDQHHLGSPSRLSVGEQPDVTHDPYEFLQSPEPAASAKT

[3] = Half life in CD-1 mouse at 1 mg/kg, iv by LC-MS/MS analysis; assay type: ADME, organism-based; settings: in vivo
In short: (§1)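 Female CD-1 mice, 6–9 weeks, 20–35 g, n = 3 per route. Dosing was 1 mg/kg i.v. in PEG400/DMSO/water (35/10/55 v/v) or 5 mg/kg p.o. suspended in 0.5% methylcellulose/0.2% Tween 80. Serial tail-nick blood sampled to 24 h and diluted in K2EDTA water. Analysis by acetonitrile precipitation and LC–MS/MS (MRM, positive ESI); LLOQ 0.001 μM.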

[4] = biological target: Bromodomain-containing protein 3 (Homo sapiens, UniProt Q15059); assay: Binding affinity to human BRD3 bromodomain 2 (G306 to P416) expressed in bacterial cells by BromoScan assay; assay type: cell-based
Bromodomain-containing protein 3, sequence (Q15059 whole entry): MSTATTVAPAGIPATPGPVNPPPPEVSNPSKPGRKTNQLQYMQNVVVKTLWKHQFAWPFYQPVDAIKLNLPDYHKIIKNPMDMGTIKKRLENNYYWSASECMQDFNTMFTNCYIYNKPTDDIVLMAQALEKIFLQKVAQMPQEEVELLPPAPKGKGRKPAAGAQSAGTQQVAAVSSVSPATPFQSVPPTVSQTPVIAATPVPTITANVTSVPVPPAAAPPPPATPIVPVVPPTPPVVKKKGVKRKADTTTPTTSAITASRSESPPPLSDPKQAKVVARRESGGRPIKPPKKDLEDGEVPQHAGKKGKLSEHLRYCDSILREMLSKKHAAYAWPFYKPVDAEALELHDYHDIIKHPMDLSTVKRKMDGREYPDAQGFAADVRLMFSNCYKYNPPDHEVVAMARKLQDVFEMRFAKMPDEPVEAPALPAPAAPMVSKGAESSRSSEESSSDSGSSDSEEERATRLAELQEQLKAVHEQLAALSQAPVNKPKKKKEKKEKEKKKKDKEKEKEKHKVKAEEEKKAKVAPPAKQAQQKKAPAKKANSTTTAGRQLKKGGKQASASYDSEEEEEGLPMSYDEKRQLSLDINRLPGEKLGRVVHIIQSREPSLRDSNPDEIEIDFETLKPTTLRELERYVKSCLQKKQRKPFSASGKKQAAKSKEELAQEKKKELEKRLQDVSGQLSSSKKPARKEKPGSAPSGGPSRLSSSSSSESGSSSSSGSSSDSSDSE

[5] = biological target: Histone acetyltransferase p300 (Homo sapiens) (UniProt Q09472); assay: Binding affinity to human P300 (A1040 to G1161) expressed in bacterial cells by BromoScan assay; assay type: cell-based
Histone acetyltransferase p300 (Homo sapiens), sequence (Q09472 whole entry): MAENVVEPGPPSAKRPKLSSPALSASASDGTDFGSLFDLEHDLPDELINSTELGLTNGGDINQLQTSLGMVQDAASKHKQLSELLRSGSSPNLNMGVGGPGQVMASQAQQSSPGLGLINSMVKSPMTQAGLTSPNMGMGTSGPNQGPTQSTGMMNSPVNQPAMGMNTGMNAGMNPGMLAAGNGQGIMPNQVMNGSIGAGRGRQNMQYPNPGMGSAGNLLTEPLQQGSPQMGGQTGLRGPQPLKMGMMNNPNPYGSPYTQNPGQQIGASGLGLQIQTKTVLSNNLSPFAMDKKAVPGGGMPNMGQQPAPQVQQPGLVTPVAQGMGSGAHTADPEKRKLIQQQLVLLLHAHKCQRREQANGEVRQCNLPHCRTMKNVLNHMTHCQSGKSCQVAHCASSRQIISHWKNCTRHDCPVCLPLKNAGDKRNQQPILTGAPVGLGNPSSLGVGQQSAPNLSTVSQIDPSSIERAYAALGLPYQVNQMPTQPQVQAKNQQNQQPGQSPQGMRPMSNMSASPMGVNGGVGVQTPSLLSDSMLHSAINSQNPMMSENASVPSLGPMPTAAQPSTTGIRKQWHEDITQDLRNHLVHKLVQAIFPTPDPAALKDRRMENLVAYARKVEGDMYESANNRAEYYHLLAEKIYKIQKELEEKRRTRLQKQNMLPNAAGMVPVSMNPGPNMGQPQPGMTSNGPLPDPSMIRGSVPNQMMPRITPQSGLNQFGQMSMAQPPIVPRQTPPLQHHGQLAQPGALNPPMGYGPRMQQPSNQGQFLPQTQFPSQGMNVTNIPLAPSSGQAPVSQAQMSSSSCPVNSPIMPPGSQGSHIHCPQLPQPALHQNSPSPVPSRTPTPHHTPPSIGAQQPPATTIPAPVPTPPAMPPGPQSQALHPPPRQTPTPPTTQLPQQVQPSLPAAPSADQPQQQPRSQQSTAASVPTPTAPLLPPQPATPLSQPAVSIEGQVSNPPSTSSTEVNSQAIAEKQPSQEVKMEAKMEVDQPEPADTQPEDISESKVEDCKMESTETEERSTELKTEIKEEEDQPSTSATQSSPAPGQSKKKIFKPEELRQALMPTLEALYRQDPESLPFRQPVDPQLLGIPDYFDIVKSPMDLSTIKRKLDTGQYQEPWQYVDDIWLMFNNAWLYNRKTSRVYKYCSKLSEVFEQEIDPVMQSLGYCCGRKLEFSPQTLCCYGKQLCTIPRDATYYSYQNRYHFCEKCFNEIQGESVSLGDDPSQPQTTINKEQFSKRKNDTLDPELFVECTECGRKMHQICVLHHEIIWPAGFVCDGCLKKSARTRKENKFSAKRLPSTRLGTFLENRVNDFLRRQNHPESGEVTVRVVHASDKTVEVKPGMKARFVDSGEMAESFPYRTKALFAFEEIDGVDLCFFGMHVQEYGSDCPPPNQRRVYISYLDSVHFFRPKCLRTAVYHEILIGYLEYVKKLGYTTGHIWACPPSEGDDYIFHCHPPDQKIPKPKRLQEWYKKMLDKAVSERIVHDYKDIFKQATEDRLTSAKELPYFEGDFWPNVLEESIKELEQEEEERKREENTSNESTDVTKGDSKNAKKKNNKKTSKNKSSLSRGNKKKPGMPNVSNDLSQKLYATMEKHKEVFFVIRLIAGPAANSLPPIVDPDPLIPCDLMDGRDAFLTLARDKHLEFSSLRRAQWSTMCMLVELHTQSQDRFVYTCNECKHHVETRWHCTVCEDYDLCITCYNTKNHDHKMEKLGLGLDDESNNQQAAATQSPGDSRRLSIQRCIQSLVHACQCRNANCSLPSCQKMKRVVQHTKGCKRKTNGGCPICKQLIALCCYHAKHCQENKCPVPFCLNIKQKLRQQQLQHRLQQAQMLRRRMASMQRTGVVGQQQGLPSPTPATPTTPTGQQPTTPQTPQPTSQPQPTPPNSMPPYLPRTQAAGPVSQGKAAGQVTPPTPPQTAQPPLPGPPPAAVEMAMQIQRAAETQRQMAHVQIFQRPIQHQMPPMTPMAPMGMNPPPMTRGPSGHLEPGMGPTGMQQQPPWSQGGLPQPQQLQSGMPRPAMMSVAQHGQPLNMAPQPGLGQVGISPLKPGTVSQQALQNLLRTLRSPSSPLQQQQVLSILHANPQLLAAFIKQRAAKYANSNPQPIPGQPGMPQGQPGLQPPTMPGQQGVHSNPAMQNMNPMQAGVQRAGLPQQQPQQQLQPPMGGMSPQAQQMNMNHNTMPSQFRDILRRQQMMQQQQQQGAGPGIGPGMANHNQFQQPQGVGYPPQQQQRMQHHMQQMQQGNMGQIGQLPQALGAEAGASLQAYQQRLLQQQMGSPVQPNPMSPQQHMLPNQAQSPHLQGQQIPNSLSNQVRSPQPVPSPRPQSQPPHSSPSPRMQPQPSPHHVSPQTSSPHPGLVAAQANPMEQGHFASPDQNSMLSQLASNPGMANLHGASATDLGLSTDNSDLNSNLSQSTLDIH

[6] = Intrinsic clearance in rat liver microsomes at 1 uM in presence of NADPH by LC-MS/MS analysis; assay type: ADME, microsome; settings: read-out: CLH
[7] = Intrinsic clearance in mouse liver microsomes at 1 uM in presence of NADPH by LC-MS/MS analysis; assay type: ADME, microsome; settings: read-out: CLH
CREB-binding protein [8] = biological target: T3, CREB-binding protein (Homo sapiens, UniProt Q92793); assay: Binding affinity to human CBP (R1081 to G1197) expressed in bacterial cells by BromoScan assay; assay type: cell-based
[9] = Volume of distribution at steady state in CD-1 mouse at 1 mg/kg, iv or 5 mg/kg, po by LC-MS/MS analysis; assay type: ADME, organism-based; settings: in vivo, read-out: Vdss; in short: as §1
[10] = Total clearance in CD-1 mouse at 1 mg/kg, iv or 5 mg/kg, po by LC-MS/MS analysis; assay type: ADME, organism-based; settings: in vivo; in short: as §1
[11] = biological target: Bromodomain-containing protein 4 (Homo sapiens, UniProt O60885); assay: Inhibition of His tagged recombinant BRD4 bromodomain 1 (unknown origin) by TR-FRET assay
In short: (§2)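 Recombinant His-tagged bromodomains purified by Ni affinity, tag removed with thrombin, checked by mass spectrometry. Assay is TR-FRET competition against a biotinylated small-molecule ligand. Normalized inhibition vs concentration fit to 4-parameter Hill equation; […] for optimization.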

[12] = Intrinsic clearance in human liver microsomes at 1 uM in presence of NADPH by LC-MS/MS analysis; assay type: ADME, microsome; settings: read-out: CLH
CREB-binding protein [13] = biological target: T3, CREB-binding protein; assay: Inhibition of His tagged recombinant CBP (unknown origin) by TR-FRET assay; in short: as §2
[14] = Oral bioavailability in CD-1 mouse at 5 mg/kg by LC-MS/MS analysis; assay type: ADME, organism-based; settings: in vivo; in short: as §1
[15] = biological target: CREB-binding protein/Histone acetyltransferase p300 (Homo sapiens, UniProt Q09472+Q92793); assay: Inhibition of P300/CBP in human MV4-11 cells assessed as reduction in MYC expression after 4 hrs by luminescence based assay; assay type: cell-based
In short: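 MV-4-11 cells plated at 10,000 per well in RPMI1640 with 10% FBS and 2 mM L-glutamine. Compounds added in DMSO at a final 0.1% and incubated 4 h at 37 °C before MYC expression read-out; EC50 derived.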

[16] = biological target: T4, Bromodomain-containing protein 7 (Homo sapiens, UniProt Q9NPI1); assay: Binding affinity to human BRD7 (L125 to R254) expressed in mammalian cells by BromoScan assay; assay type: cell-based
T4 sequence (Q9NPI1 whole entry): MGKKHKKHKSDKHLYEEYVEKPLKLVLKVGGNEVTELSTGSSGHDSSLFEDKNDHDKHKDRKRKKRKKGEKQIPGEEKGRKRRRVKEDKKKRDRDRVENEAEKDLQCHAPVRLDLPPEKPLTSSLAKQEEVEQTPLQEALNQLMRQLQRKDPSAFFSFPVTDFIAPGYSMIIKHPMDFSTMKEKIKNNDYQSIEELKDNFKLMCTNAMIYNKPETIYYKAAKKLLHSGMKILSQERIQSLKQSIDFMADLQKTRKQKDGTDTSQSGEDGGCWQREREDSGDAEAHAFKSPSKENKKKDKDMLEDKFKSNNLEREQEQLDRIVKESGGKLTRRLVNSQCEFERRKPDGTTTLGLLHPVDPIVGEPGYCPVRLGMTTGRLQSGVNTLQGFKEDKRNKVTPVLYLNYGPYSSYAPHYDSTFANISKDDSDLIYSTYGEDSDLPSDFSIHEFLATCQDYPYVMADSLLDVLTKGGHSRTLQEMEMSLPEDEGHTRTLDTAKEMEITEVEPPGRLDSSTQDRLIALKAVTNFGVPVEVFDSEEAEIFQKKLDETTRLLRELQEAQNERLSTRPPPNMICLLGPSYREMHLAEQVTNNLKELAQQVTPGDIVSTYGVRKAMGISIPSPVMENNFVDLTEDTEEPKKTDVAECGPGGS

Homo sapiens = organism: Homo sapiens; assay: Selectivity ratio of IC50 for His tagged recombinant BRD4 bromodomain 1 (unknown origin) to IC50 for His tagged recombinant CBP (unknown origin)

**Q.** With `CNC(=O)c1c[nH]c2c(C(C)C)nc(N3CCCc4cc(-c5cnn(C)c5)c(C(F)F)cc43)cc12` as the molecule, how does the Kd [1] read?
**A.** Its Kd is greater than 10 µM.

**Q.** What about the Kd [2] of the same molecule?
**A.** Its Kd is greater than 10 µM.

**Q.** What about the half-life [3] of the same molecule?
**A.** The half-life was 1.3 h.

**Q.** And the Kd [4]?
**A.** Its Kd is greater than 10 µM.

**Q.** What about the Activity [5] of the same molecule?
**A.** The Activity was “Active”.

**Q.** And the CLint scaled at 1 µM [6]?
**A.** Its CLint scaled at 1 µM is 25 mL/min/kg.

**Q.** What about the CLint scaled at 1 µM [7] of the same molecule?
**A.** Its CLint scaled at 1 µM is 50 mL/min/kg.

**Q.** What about the Activity (CREB-binding protein [8]) of the same molecule?
**A.** The Activity was “Active”.

**Q.** What about the Vd [9] of the same molecule?
**A.** Its Vd is 1.9 L/kg.

**Q.** And the clearance [10]?
**A.** Its clearance is 18.2 mL/min/kg.

**Q.** And the IC50 [11]?
**A.** Its IC50 is 2.3 µM.

**Q.** What about the CLint scaled at 1 µM [12] of the same molecule?
**A.** The CLint scaled at 1 µM was 13 mL/min/kg.

**Q.** What about the IC50 (CREB-binding protein [13]) of the same molecule?
**A.** Its IC50 is 0.0022 µM.

**Q.** And the bioavailability [14]?
**A.** The bioavailability was 52%.

**Q.** What about the EC50 [15] of the same molecule?
**A.** Its EC50 is 0.053 µM.

**Q.** What about the Kd [16] of the same molecule?
**A.** The Kd was greater than 10 µM.

**Q.** What about the Ratio IC50 (Homo sapiens) of the same molecule?
**A.** Its Ratio IC50 is 1050.
